Bioassay records (PubChem BioAssay)
MEKK2mut PB1 HTS – MEK5 binding signal on mutant MEKK2 PB1, primary screen, biochemical, multiplex bead flow cytometry, Alexa488-MEK5; Alexa488-MEK5 binding to MEKK2 mutant; percent response, % at 10 µM; actives 0.35% (n = 290,000); in the data active = percent response above about 24%, passing the limit was not always enough
MEKK3 PB1 HTS – modulators of MEKK3-MEK5 PB1 binding, primary screen, biochemical, wildtype MEKK3, multiplex bead flow cytometry, Alexa488-MEK5 | Mitogen-activated protein kinase kinase kinase 3 (Homo sapiens), Q99759 | bead-based flow cytometry, Alexa488-MEK5 binding to MEKK3; actives lie on both sides; 0 = blocked by unlabeled MEK5, 100 = vehicle | binding response (% of control), % at 10 µM | actives 1.4% (n = 290,000);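 active = binding response more than 3 SD above or below the average of its plate-row segment, actives on both sides; inconclusive = wells at one plate position flagged as instrument error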;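 also: Alexa488 bead fluorescence after subtracting the streptavidin-only scavenger bead signal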
Pemphigus Ab inh – inhibitors of pemphigus antibody binding to DSG3, primary screen, biochemical, bead-based, flow cytometry, scFv-GFP; binding (percent of control), % at 10 µM; AID 588358, 2011; DSG3-coupled beads, scFv-anti-DSG3-GFP binding; stronger effect = lower value; Desmoglein-3 (Homo sapiens), P32926; actives 0.48% (n = 310,000);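 active = binding more than 3 SD below its plate's average and above zero; inconclusive = below that plate limit but binding exactly zero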;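 also: hits lower antibody fragment binding to DSG3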
UBC13 inh – UBC13 polyubiquitin chain formation inhibitors, primary screen, biochemical, TR-FRET, uHTS | Ubiquitin-conjugating enzyme E2 N (Homo sapiens), P61088 | inhibition, % at 20 µM | actives 0.47% (n = 330,000); in the data active = inhibition above about 45%, passing the limit was not always enough; inconclusive = no clear call, values can overlap the other calls
Target sequence (P61088 whole entry, looked up): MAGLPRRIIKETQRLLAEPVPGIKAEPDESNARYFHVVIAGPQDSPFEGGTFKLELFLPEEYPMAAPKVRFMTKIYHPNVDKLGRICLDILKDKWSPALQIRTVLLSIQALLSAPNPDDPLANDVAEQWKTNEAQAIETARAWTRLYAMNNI
MEKK2wt PB1 HTS – modulators of MEK5 binding to wildtype MEKK2, primary screen, biochemical, multiplex bead flow cytometry, Alexa488-MEK5 | Mitogen-activated protein kinase kinase kinase 2 (Homo sapiens), Q9Y2U5 | Alexa488-MEK5 binding to MEKK2 WT; actives lie on both sides | binding response (% of control), % at 10 µM | actives 1.1% (n = 290,000) | AID 1531, 2009; in the data active = binding response below about 67% or above about 130%; inconclusive = no clear call, values can overlap the other calls; inactive = in between
Apaf-1 inh – inhibitors of human Apaf-1 apoptosome, primary screen, biochemical, DEVD-Rh110 fluorescence, uHTS | Apoptotic protease-activating factor 1 (Homo sapiens), O14727 | reconstituted apoptosome caspase-3 activity | inhibition, % at 20 µM | actives 0.71% (n = 330,000) | AID 489030, 2010; active = inhibition of at least 40% at 20 µM;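 also: plate controls were DMSO wells for no effect and DEVD-CHO caspase inhibitor wells for full effect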
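Material: biochemical Apaf-1 apoptosome reconstitution. Medium: Hepes buffer, pH 7.5. Also added: cytochrome c activation, bis-DEVD rhodamine 110 substrate. Timing: 30 min compound preincubation, 50 min activation, room temperature. Measured by: rhodamine 110 fluorescence at Ex 480/Em 540 nm.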
Apaf-1 inh conf2 – Apaf-1 inhibitors, single-dose retest, confirmation, biochemical, fluorescence, DEVD-Rh110, 20 µM; shares compounds with Apaf-1 inh; reconstituted apoptosome, caspase-3 DEVD-Rh110 fluorescence; inhibition, % at 20 µM; actives 25% (n = 1,800); AID 504614, 2011;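 active = mean inhibition of at least 40% at 20 µM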;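 also: plate controls were DMSO wells for no effect and DEVD-CHO caspase inhibitor control wells for full effect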
Rh110 quench – Rh110 fluorescence interference by putative Apaf-1 inhibitors, confirmation, artefact control for Apaf-1 inhibitor project, biochemical, 20 µM. shares compounds with Apaf-1 inh. quenched caspase reaction. activation (fluorescence interference), % at 20 µM. 1,800 tested, under 10 active. AID 504615, 2011;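 active = signal rise of 40% or more at 20 µM, treated as a fluorescence artifact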
Fluor interf inh – fluorescence interference of Apaf-1 inhibitor hits, dose response, artefact control for Apaf-1 inhibitor project; IC50, µM; fluorescence interference counterscreen, Apaf-1 assay format; 460 tested, under 10 active; shares compounds with Apaf-1 inh; call rule not given here
* marks the source's active call; other numbers are inactive results; ? = inconclusive; . = no result shown. An excerpt weighted towards active compounds, which were near 3.2% of everything screened.

SMILES | MEKK2mut PB1 HTS | MEKK3 PB1 HTS | Pemphigus Ab inh | UBC13 inh | MEKK2wt PB1 HTS | Apaf-1 inh | Apaf-1 inh conf2 | Rh110 quench | others
O=C1Nc2cc(Cl)c(Cl)cc2N(O)N1c1cccc(Cl)c1 | 2 | 101 | 117 | 2 | 101 | 44* | 13 | -2
Cc1ccc(S(=O)(=O)NCCn2nc(C)nc2C)cc1 | 7 | 100 | 97 | 9 | 100 | -7 | . | .
COc1ccc(Nc2ccc(OC)cc2)cc1 | 0 | 97 | 100 | -52 | 100 | 80* | -6 | 0
COc1ccc(C(CNC(=O)c2cccc(N(C)C)c2)N2CCCC2)cc1 (stereo unspecified) | -3 | 99 | . | 18 | 110 | 12 | . | .
COc1ccc2noc3c2c1C(=O)c1ccccc1-3 | . | . | 90 | -245 | . | 78* | 44* | -58 | Fluor interf inh=59*
COc1cccc(C(=O)OCC(=O)c2ccc(Br)s2)c1OC | . | . | 102 | 0 | . | 19 | . | .
COc1ccc(C(=O)NCc2ccc3c(c2)cc(C)n3C)cc1 | 8 | 90 | 98 | 2 | 91 | -1 | . | .
Cc1ccc(C(=O)NC2(O)C(=O)c3ccccc3C2=O)cc1C | -3 | 101 | 106 | -39 | 99 | 97* | 93* | -5 | Fluor interf inh=>100
CCN1CCN(C2=C(NS(=O)(=O)c3ccc(C)cc3)C(=O)c3ccccc3C2=O)CC1 | 1 | 97 | 103 | -82 | 101 | 77* | 35 | 4
Cc1ccc(S(=O)(=O)NC(=O)Nc2ccc(N(C)C)cc2)cc1 | 6 | 97 | 106 | -45 | 98 | 57* | 23 | 2
O=C(CC(=O)NN=Cc1ccc2c(c1)CCC2)NN=Cc1ccc2c(c1)CCC2 | . | . | 99 | . | . | . | . | .
CCOc1c(O)ccc(/C=C2\SC(=S)NC2=O)c1[N+](=O)[O-] | -1 | 95 | 102 | -45 | 95 | 56* | 55* | 5 | Fluor interf inh=>100
C=CCNC(=O)c1c(N)n(-c2cccc(S(N)(=O)=O)c2)c2nc3ccccc3nc12 | 0 | 98 | 114 | -1 | 95 | 61* | 16 | 9
CC1(C2CC2)NC(=O)N(CC(=O)N2CCN(c3ccccc3Cl)CC2)C1=O (stereo unspecified) | . | . | 103 | -6 | . | -2 | . | .
O=C(O)c1ccc2c3c(ncnc13)-c1ccccc1C2=O | . | . | . | -46 | . | 44* | 23 | 5
N#Cc1c(N)n(CCNC(=O)c2ccc(Cl)cc2)c2nc3ccccc3nc12 | 9 | 108 | 106 | -2 | 113 | 67* | 22 | 4
Cc1csc(NC(=O)c2c(O)c3c(n(CC(C)C)c2=O)CCCC3)n1 | -2 | 99 | 103 | -8 | 97 | 17 | . | .
COc1ccc(C)cc1NC(=O)COC(=O)Cc1c[nH]c2ccccc12 | . | . | 103 | . | . | . | . | .
CC1(C)CCCC2(C)C(OCCO)=CC(=O)C=C12 (stereo unspecified) | . | . | 98 | . | . | . | . | .
COc1ccc2c(c1)c1ccc3c(c1n2C)C(=O)C=CC3=O | -3 | 103 | 91 | -34 | 97 | 71* | 57* | 5 | Fluor interf inh=>100
COc1ccc(S(=O)(=O)/N=C2\C=C(Nc3ccc(O)cc3)C(=O)c3ccccc32)cc1 | -5 | 101 | 95 | -262 | 90 | 96* | 98* | 5 | Fluor interf inh=>100
Cc1cc2cc(CNC(=O)Nc3ccc(Cl)c(Cl)c3)ccc2n1C | 4 | 96 | 94 | -10 | 95 | 62* | 8 | -1
CCN(CC1CCCN(CCc2cccc(OC)c2)C1)C(=O)c1ccoc1 (stereo unspecified) | -3 | 101 | 106 | 2 | 99 | 3 | . | .
COc1ccc2c(c1)[nH]c1c(N3CCSCC3)ncnc12 | -30 | 67 | 112 | -3 | 73 | -2 | . | .
Cc1ccc(CNC(=O)CCCn2nc(C)c3c(C)n(-c4ccccc4)nc3c2=O)cc1 | 2 | 102 | 99 | 2 | 99 | 6 | . | .
SMILES | MEKK2mut PB1 HTS | MEKK3 PB1 HTS | Pemphigus Ab inh | UBC13 inh | MEKK2wt PB1 HTS | Apaf-1 inh | Apaf-1 inh conf2 | Rh110 quench | others
O=C(c1cccc(S(=O)(=O)N2CCOCC2)c1)N1CCCC(C(F)(F)F)C1 (stereo unspecified) | . | . | 101 | 1 | . | 2 | . | .
O=C1C(NS(=O)(=O)c2cccs2)=C(N2CCN(c3cccc(Cl)c3)CC2)C(=O)c2ccccc21 | -5 | 102 | 96 | -68 | 96 | 58* | 33 | 14
N#CC1=C2SCN(Cc3ccccc3)CN2C(=O)CC1c1cccs1 (stereo unspecified) | 8 | 103 | 106 | -16 | 104 | 78* | 17 | -8
Oc1ccccc1CNc1cccc2cccnc12 | -2 | 102 | 127 | -121 | 97 | 95* | 12 | 6
C#CCOCCOCCOCCNc1nc(N2CCN(C(=O)Cn3cc(CCCCN)nn3)CC2)nc(N2CCN(C(=O)[C@H](CCCCN)n3cc(CCCC)nn3)CC2)n1 | . | . | 101 | 41 | . | 41* | 4 | -7
Cc1csc(=O)n1CC(=O)OC(C)C(=O)Nc1ccc(N(C)C)cc1 (stereo unspecified) | . | . | 104 | . | . | . | . | .
Cc1ccc(C)c(S(=O)(=O)/N=C2\C=C(NS(=O)(=O)c3ccccc3)C(=O)c3ccccc32)c1 | -5 | 98 | 107 | -134 | 92 | 78* | 59* | 18
CCc1ccc(NC(=O)CSc2ccc(-c3ccco3)nn2)cc1 | -2 | 102 | 102 | -4 | 99 | -3 | . | .
C=CCn1c(N)c(C(=O)Nc2ccccc2)c2nc3ccccc3nc21 | -6 | 82 | 104 | 15 | 93 | 67* | 33 | 15
Cc1cccc(NC(=O)C2CCN(C(=O)NCc3ccccc3)CC2)c1C | 5 | 98 | 76 | 0 | 100 | 6 | . | .
